According to ChEMBL document CHEMBL1143707, “7-Arylpiperazinylalkyl and 7-tetrahydroisoquinolinylalkyl derivatives of 8-alkoxy-purine-2,6-dione and some of their purine-2,6,8-trione analogs as 5-HT(1A), 5-HT(2A), and 5-HT(7) serotonin receptor ligands” (Bioorg Med Chem, 2007):
Each block holds one molecule with its values, some of them ahead of it.

Key:
[1] = target: T1, 5-hydroxytryptamine receptor 1A (Rattus norvegicus, UniProt P19327); assay: Displacement of [3H]8-OH-DPAT from rat brain 5HT1A receptor
T1 sequence (P19327 whole entry): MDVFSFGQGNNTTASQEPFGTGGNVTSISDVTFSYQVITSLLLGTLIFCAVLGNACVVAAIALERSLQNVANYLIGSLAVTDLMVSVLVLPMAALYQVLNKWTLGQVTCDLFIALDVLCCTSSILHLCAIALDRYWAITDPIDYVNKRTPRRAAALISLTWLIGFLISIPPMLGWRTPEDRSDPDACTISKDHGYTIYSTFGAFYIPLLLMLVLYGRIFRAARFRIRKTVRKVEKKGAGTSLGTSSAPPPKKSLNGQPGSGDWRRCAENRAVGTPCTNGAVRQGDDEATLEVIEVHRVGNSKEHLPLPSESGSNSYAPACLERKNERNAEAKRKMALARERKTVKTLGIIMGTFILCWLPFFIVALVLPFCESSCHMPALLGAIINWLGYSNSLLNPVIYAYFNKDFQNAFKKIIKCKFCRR
Method in brief: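 Rat hippocampal membranes; 1 nM [3H]-8-OH-DPAT; nonspecific binding with 10 μM 5-HT; 8–10 competitor concentrations in triplicate, ≥3 experiments; GF/B filtration, ice-cold buffer washes, scintillation counting; Ki by nonlinear regression with Cheng–Prusoff.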

[2] = target: 5-hydroxytryptamine receptor 7 (Rattus norvegicus, UniProt P32305); assay: Displacement of [3H]5CT from 5HT7 receptor in Wistar rat hyphalamic membrane; assay type: cell membranes
5-hydroxytryptamine receptor 7, sequence (P32305 whole entry): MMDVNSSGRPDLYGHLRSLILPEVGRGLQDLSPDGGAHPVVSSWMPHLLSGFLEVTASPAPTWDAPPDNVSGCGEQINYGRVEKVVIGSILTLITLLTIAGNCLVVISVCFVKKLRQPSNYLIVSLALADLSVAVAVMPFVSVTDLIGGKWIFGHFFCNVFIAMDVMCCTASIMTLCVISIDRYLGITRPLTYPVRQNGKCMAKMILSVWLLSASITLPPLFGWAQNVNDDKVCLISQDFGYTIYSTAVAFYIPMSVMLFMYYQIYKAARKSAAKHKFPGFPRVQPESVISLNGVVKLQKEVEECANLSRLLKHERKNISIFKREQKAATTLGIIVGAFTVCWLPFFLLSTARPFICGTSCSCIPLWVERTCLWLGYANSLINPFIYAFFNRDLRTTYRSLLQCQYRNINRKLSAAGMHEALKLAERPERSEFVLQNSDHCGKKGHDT

[3] = target: 5-hydroxytryptamine receptor 2A (Rattus norvegicus, UniProt P14842); assay: Displacement of [3H]ketanserin from rat brain 5HT2A receptor
5-hydroxytryptamine receptor 2A, sequence (P14842 whole entry): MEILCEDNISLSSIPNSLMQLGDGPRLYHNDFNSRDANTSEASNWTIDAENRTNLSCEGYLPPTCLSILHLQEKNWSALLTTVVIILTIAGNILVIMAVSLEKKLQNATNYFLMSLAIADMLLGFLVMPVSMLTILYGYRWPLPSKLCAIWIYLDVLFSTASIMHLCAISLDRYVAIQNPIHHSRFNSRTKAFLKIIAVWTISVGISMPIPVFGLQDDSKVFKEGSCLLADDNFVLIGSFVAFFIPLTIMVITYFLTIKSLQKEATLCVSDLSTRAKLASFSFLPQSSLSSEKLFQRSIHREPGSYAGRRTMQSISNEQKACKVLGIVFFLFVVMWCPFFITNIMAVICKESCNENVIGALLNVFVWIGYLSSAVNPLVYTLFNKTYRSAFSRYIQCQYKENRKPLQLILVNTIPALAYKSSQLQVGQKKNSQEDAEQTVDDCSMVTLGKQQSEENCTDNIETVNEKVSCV
Method in brief: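 Rat brain membranes; 0.6 nM [3H]-ketanserin; nonspecific binding with 1 μM methysergide; 8–10 competitor concentrations in triplicate, ≥3 experiments; GF/B filtration, scintillation counting; Ki via Cheng–Prusoff.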

Mus musculus [4] = assay: Locomotor activity in Swiss Albino mouse assessed as number of crossings in 6 mins at 10 mg/kg, ip administered 30 mins before the test; assay type: functional; settings: route intraperitoneal
Method in brief: (§1)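 Male Albino Swiss mice dosed ip 30 min before test (compound in 1% Tween 80; imipramine in distilled water); individual cages with IR beam sensors, consecutive beam breaks scored as ambulatory counts during first 6 min and over a 30-min session; n = 10/group; mean ± SEM.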

Mus musculus [5] = assay: Effect on compound induced hypothermia in Swiss Albino mouse at 2.5 mg/kg, ip in presence of 0.1 mg/kg WAY 100635 after 30 mins relative to control; assay type: functional
Method in brief: (§2)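 Male Albino Swiss mice; WAY 100635 0.1 mg/kg sc (in distilled water) 15 min before ip compound (1% Tween 80); rectal temperature at 30 and 60 min after compound; Δt from basal; n = 8/group; mean ± SEM.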

Mus musculus [6] = assay: Decrease in body temperature in Swiss Albino mouse at 2.5 mg/kg, ip administered 30 mins before the test measured after 60 mins relative to control; assay type: functional; settings: route intraperitoneal
Method in brief: (§3)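 Male Albino Swiss mice (24-28 g) given compound ip in 1% aqueous Tween 80 (10 mL/kg); rectal temperature read at 30, 60, 90 and 120 min post-dose; Δt versus basal temperature taken at start (initial ~36.0 °C); n = 8/group; mean ± SEM.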

Mus musculus [7] = assay: Locomotor activity in Swiss Albino mouse assessed as number of crossings in 30 mins at 20 mg/kg, ip administered 30 mins before the test; assay type: functional; settings: route intraperitoneal; method in brief: as §1
Mus musculus [8] = assay: Effect on compound induced hypothermia in Swiss Albino mouse at 2.5 mg/kg, ip in presence of 0.1 mg/kg WAY 100635 after 60 mins relative to control; assay type: functional; method in brief: as §2
Mus musculus [9] = assay: Locomotor activity in Swiss Albino mouse assessed as number of crossings in 6 mins at 20 mg/kg, ip administered 30 mins before the test; assay type: functional; settings: route intraperitoneal; method in brief: as §1
Mus musculus [10] = assay: Antidepressant activity in Swiss Albino mouse assessed as immobility time during final 4 mins of 6 mins session at 20 mg/kg, ip administered 30 mins before the test in forced-swimming test; assay type: functional; settings: route intraperitoneal
Method in brief: (§4)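 Male Albino Swiss mice (24-28 g), ip in 1% aqueous Tween 80 suspension (10 mL/kg), 30 min pretest; single glass cylinder (25 cm high, 10 cm diameter), 6 cm water at 23–25 °C for 6 min; immobility (floating, minimal head-keeping movements) timed over final 4 min; n = 9-10/group; mean ± SEM.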

Mus musculus [11] = assay: Decrease in body temperature in Swiss Albino mouse at 5 mg/kg, ip administered 30 mins before the test measured after 90 mins relative to control; assay type: functional; settings: route intraperitoneal; method in brief: as §3
Mus musculus [12] = assay: Anxiolytic activity in Swiss Albino mouse assessed as number of punished crossings for 60 secs at 10 mg/kg, ip administered 30 mins before the test in four-plate test; assay type: functional; settings: route intraperitoneal
Method in brief: (§5)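 Male Albino Swiss mice (24-28 g), ip in 1% Tween 80 (10 mL/kg) 30 min before test; box with four metal floor plates, 120 V for 0.5 s on each plate-to-plate crossing after 15 s free exploration, 3 s shock-free if running continues; punished crossings counted over 60 s; n = 9-10/group; mean ± SEM.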

Mus musculus [13] = assay: Antidepressant activity in Swiss Albino mouse assessed as immobility time during final 4 mins of 6 mins session at 10 mg/kg, ip administered 30 mins before the test in forced-swimming test; assay type: functional; settings: route intraperitoneal; method in brief: as §4
Mus musculus [14] = assay: Decrease in body temperature in Swiss Albino mouse at 5 mg/kg, ip administered 30 mins before the test measured after 120 mins relative to control; assay type: functional; settings: route intraperitoneal; method in brief: as §3
Mus musculus [15] = assay: Antidepressant activity in Swiss Albino mouse assessed as immobility time during final 4 mins of 6 mins session at 5 mg/kg, ip administered 30 mins before the test in forced-swimming test; assay type: functional; settings: route intraperitoneal; method in brief: as §4
Mus musculus [16] = assay: Locomotor activity in Swiss Albino mouse assessed as number of crossings in 30 mins at 10 mg/kg, ip administered 30 mins before the test; assay type: functional; settings: route intraperitoneal; method in brief: as §1
Mus musculus [17] = assay: Antidepressant activity in Swiss Albino mouse assessed as immobility time during final 4 mins of 6 mins session at 2.5 mg/kg, ip administered 30 mins before the test in forced-swimming test; assay type: functional; settings: route intraperitoneal; method in brief: as §4
Mus musculus [18] = assay: Anxiolytic activity in Swiss Albino mouse assessed as number of punished crossings for 60 secs at 2.5 mg/kg, ip administered 30 mins before the test in four-plate test; assay type: functional; settings: route intraperitoneal; method in brief: as §5
Mus musculus [19] = assay: Decrease in body temperature in Swiss Albino mouse at 2.5 mg/kg, ip administered 30 mins before the test measured after 90 mins relative to control; assay type: functional; settings: route intraperitoneal; method in brief: as §3
Mus musculus [20] = assay: Decrease in body temperature in Swiss Albino mouse at 5 mg/kg, ip administered 30 mins before the test measured after 60 mins relative to control; assay type: functional; settings: route intraperitoneal; method in brief: as §3
Mus musculus [21] = assay: Locomotor activity in Swiss Albino mouse assessed as number of crossings in 6 mins at 5 mg/kg, ip administered 30 mins before the test; assay type: functional; settings: route intraperitoneal; method in brief: as §1
Mus musculus [22] = assay: Locomotor activity in Swiss Albino mouse assessed as number of crossings in 30 mins at 5 mg/kg, ip administered 30 mins before the test; assay type: functional; settings: route intraperitoneal; method in brief: as §1
Mus musculus [23] = assay: Decrease in body temperature in Swiss Albino mouse at 2.5 mg/kg, ip administered 30 mins before the test measured after 30 mins relative to control; assay type: functional; settings: route intraperitoneal; method in brief: as §3
Mus musculus [24] = assay: Anxiolytic activity in Swiss Albino mouse assessed as number of punished crossings for 60 secs at 5 mg/kg, ip administered 30 mins before the test in four-plate test; assay type: functional; settings: route intraperitoneal; method in brief: as §5
Mus musculus [25] = assay: Decrease in body temperature in Swiss Albino mouse at 5 mg/kg, ip administered 30 mins before the test measured after 30 mins relative to control; assay type: functional; settings: route intraperitoneal; method in brief: as §3
Mus musculus [26] = assay: Decrease in body temperature in Swiss Albino mouse at 2.5 mg/kg, ip administered 30 mins before the test measured after 120 mins relative to control; assay type: functional; settings: route intraperitoneal; method in brief: as §3
Mus musculus [27] = assay: Locomotor activity in Swiss Albino mouse assessed as number of crossings in 6 mins at 30 mg/kg, ip administered 30 mins before the test; assay type: functional; settings: route intraperitoneal; method in brief: as §1
Mus musculus [28] = assay: Antidepressant activity in Swiss Albino mouse assessed as immobility time during final 4 mins of 6 mins session at 30 mg/kg, ip administered 30 mins before the test in forced-swimming test; assay type: functional; settings: route intraperitoneal
Mus musculus [29] = assay: Locomotor activity in Swiss Albino mouse assessed as number of crossings in 30 mins at 30 mg/kg, ip administered 30 mins before the test; assay type: functional; settings: route intraperitoneal; method in brief: as §1

Ki [1]: 12 nM
Ki [2]: 51 nM
Ki [3]: 15 nM
SMILES: CCOc1nc2c(c(=O)n(C)c(=O)n2C)n1CCCCN1CCN(c2cccc(Cl)c2)CC1

Ki [1]: 260 nM
Ki [2]: 3670 nM
Ki [3]: 60 nM
SMILES: Cn1c(=O)c2c([nH]c(=O)n2CCCCN2CCN(c3cccc(Cl)c3)CC2)n(C)c1=O

Ki [1]: 83 nM
Ki [2]: 410 nM
Ki [3]: 980 nM
SMILES: CCOc1nc2c(c(=O)n(C)c(=O)n2C)n1CCCN1CCN(c2ccccc2OC)CC1

Ki [1]: 4210 nM
Ki [2]: 13900 nM
Ki [3]: 230 nM
SMILES: Cn1c(=O)c2c([nH]c(=O)n2CCCN2CCN(c3ccccc3)CC2)n(C)c1=O

Ki [1]: 288 nM
Ki [2]: 267 nM
Ki [3]: 25 nM
SMILES: CCCOc1nc2c(c(=O)n(C)c(=O)n2C)n1CCCN1CCN(c2cccc(Cl)c2)CC1

Ki [1]: 1110 nM
Ki [2]: 1880 nM
Ki [3]: 58 nM
SMILES: Cn1c(=O)c2c([nH]c(=O)n2CCCN2CCN(c3cccc(Cl)c3)CC2)n(C)c1=O

Ki [1]: 1070 nM
Ki [2]: 5750 nM
Ki [3]: 590 nM
SMILES: CCOc1nc2c(c(=O)n(C)c(=O)n2C)n1CCCN1CCc2ccccc2C1

Ki [1]: 130 nM
Ki [2]: 680 nM
Ki [3]: 57 nM
SMILES: CCCOc1nc2c(c(=O)n(C)c(=O)n2C)n1CCCCN1CCN(c2ccccc2)CC1

Ki [1]: 800 nM
Ki [2]: 980 nM
Ki [3]: 51 nM
SMILES: CCCOc1nc2c(c(=O)n(C)c(=O)n2C)n1CCCN1CCN(c2ccccc2)CC1

Ki [1]: 11 nM
Ki [2]: 54 nM
Ki [3]: 253 nM
SMILES: CCOc1nc2c(c(=O)n(C)c(=O)n2C)n1CCCCN1CCN(c2ccccc2OC)CC1.Cl
Activity (Mus musculus [4]): 56.2
Activity (Mus musculus [5]): -0.5 °C
Activity (Mus musculus [6]): -1 °C
Activity (Mus musculus [7]): 19.5
Activity (Mus musculus [8]): -0.3 °C
Activity (Mus musculus [9]): 11.1
Activity (Mus musculus [10]): 178.2 s
Activity (Mus musculus [11]): -1.5 °C
Activity (Mus musculus [12]): 3.8
Activity (Mus musculus [13]): 122.6 s
Activity (Mus musculus [14]): -1.3 °C
Activity (Mus musculus [15]): 126.9 s
Activity (Mus musculus [16]): 193.4
Activity (Mus musculus [17]): 154.4 s
Activity (Mus musculus [18]): 4.1
Activity (Mus musculus [19]): -0.9 °C
Activity (Mus musculus [20]): -1.9 °C
Activity (Mus musculus [21]): 125.5
Activity (Mus musculus [22]): 325
Activity (Mus musculus [23]): -1.5 °C
Activity (Mus musculus [24]): 5.8
Activity (Mus musculus [25]): -2.5 °C
Activity (Mus musculus [26]): -0.7 °C

SMILES: CN(C)CCCN1c2ccccc2CCc2ccccc21 [IMIPRAMINE]
Activity (Mus musculus [4]): 338
Activity (Mus musculus [9]): 314.9
Activity (Mus musculus [10]): 107.8 s
Activity (Mus musculus [27]): 300.9
Activity (Mus musculus [13]): 149.1 s
Activity (Mus musculus [16]): 877
Activity (Mus musculus [28]): 76.4 s
Activity (Mus musculus [29]): 602.3
